Results collected from several papers.
Each line is one published result; the experiments were not run side by side.
Target: Ephrin type-A receptor 2 (EPHA2, Homo sapiens, UniProt P29317)

O=C(NCCCN1CCOCC1)c1ccc(Nc2ncc(Cl)c(-c3ccc(Cl)s3)n2)cc1  remaining binding (binding; competition with immobilised ligand; 1 µM): 100%
N[C@H]1CCN(c2nccc(-c3cnn4ncccc34)n2)C1  remaining binding (binding; 1 µM): 87%
O=C(NCC1CCOCC1)c1n[nH]cc1NC(=O)c1c(F)cccc1F  remaining binding (binding; competition with immobilised ligand; 1 µM): 100%
Cc1cnn2ncc(-c3ccnc(N(C)C)n3)c2c1  remaining binding (binding; 1 µM): 95%
O=C(c1ccc(Nc2nccc(-c3cc4ccccc4s3)n2)cc1)N1CCC(N2CCCC2)CC1  remaining binding (binding; competition with immobilised ligand; 1 µM): 65%
Nc1cnc(N2CCc3cc(S(=O)(=O)Nc4c(F)cc(Cl)cc4F)cc(N4CCCC4=O)c32)nc1  remaining binding (cell-free assay; competition with immobilised ligand; 1 µM): 100%
CN(C)c1nccc(-c2cnn3ncccc23)n1  remaining binding (binding; 1 µM): 85%
Nc1ncc2c(n1)-c1c([nH]c3ccc(C#CC4CC4)cc13)CCCC2  remaining binding (binding; competition with immobilised ligand; 1 µM): 100%
C[C@@H](c1ccc(-n2cnc3c(N)ncnc32)cc1)N1CCc2nn(C)c(Cc3ccccc3)c2C1=O  remaining binding (binding; competition with immobilised ligand; 0.1 µM): 100%
Cc1cc(C)c(-n2ccn3nc(-c4cccnc4)cc23)cc1NC(=O)c1cc(C#N)cc(S(F)(F)(F)(F)F)c1  remaining binding (cell-free assay; competition with immobilised ligand; 0.1 µM): 79.6%
F[C@@H]1CCN(c2nccc(-c3cnn4ncccc34)n2)C1  remaining binding (binding; 1 µM): 100%
COc1cnc(Nc2cccc(S(N)(=O)=O)c2)nc1N1CCN(c2ccccc2)C(=O)C1  remaining binding (binding; competition with immobilised ligand; 1 µM): 99%
CN(c1nccc(-c2cnn3ncccc23)n1)C1CC1  remaining binding (binding; 1 µM): 99%
C=CC(=O)N1CCC(C(=O)NCC(=O)N2CCN(c3nc(-c4cnc(N)nc4C(F)F)nc(N4CCOCC4)n3)CC2)CC1  remaining binding (binding; competition with immobilised ligand; 1 µM): 95%
Cc1nc(C2CCN(C(=O)c3ccc(OC(F)(F)F)cc3N)CC2)c2ncc(N3CCN(C)CC3)cc2n1  remaining binding (cell-free assay; competition with immobilised ligand; 1 µM): 100%
Cc1cnc(Nc2ccc(C(=O)N3CCC(N4CCCC4)CC3)cc2)nc1-c1cc2ccccc2s1  remaining binding (binding; competition with immobilised ligand; 1 µM): 26%
C[C@@H]1CN(c2ccc3ncc(-c4ccc5[nH]nc(C6CC6)c5c4)n3n2)C[C@H](C)O1  remaining binding (binding; competition with immobilised ligand; 0.5 µM): 100%
CO[C@@H](C)c1c(Nc2ccc([C@H](N(C)C(=O)C3CCS(=O)(=O)CC3)C(F)(F)F)cc2)cnc2cc(Cl)nn12  remaining binding (cell-free assay; competition with immobilised ligand; 1 µM): 100%
C[C@H]1CCN(c2nccc(-c3cnn4ncccc34)n2)C1  remaining binding (binding; 1 µM): 100%
CN(C)C(=O)Cn1cc(-c2nc([C@@](C)(c3ccc(-c4cnc(N)nc4)cc3)C3CC3)no2)cn1  remaining binding (cell-free assay; competition with immobilised ligand; 1 µM): 100%
c1cncc(-c2cccc(Nc3nccc(NC4CCCCC4)n3)c2)c1  remaining binding (binding; competition with immobilised ligand; 10 µM): 83%
C[C@H](c1ccc(F)cc1)N(Cc1cccc(C(=O)O)c1)C(=O)c1cnc2ccccc2c1  remaining binding (cell-free assay; competition with immobilised ligand; 1 µM): 100%
c1cnn2ncc(-c3ccnc(N4CCC45COC5)n3)c2c1  remaining binding (binding; 1 µM): 94%
CNC(=O)[C@@H]1CC[C@@H](n2c(-c3ccc4cnccc4c3)nc3ccc(C(=O)NCc4cccc(C(N)=O)c4)cc32)C1  remaining binding (binding; competition with immobilised ligand; 1 µM): 98%
C[C@H](c1ccnc(Nc2nc3ccc(-c4cc(N(C)C)ncn4)cc3[nH]2)c1)N1CCN(C(=O)CC(F)(F)F)CC1  remaining binding (cell-free assay; competition with immobilised ligand; 0.1 µM): 100%
